Laboratory results from ChEMBL document CHEMBL4831540, “Discovery of Aficamten (CK-274), a Next-Generation Cardiac Myosin Inhibitor for the Treatment of Hypertrophic Cardiomyopathy” (J Med Chem, 2021).

Experiments:
[1] = Inhibition of full-length myosin ATPase activity in bovine cardiac myofibrils; format: subcellular, Bos taurus, Heart
Outline: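 Bovine cardiac myofibril ATPase assay run at a calcium level giving 75% of maximal activity.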

[2] = Clearance in Sprague-Dawley rat at 0.5 mg/kg; format: ADME, organism-based; conditions: in vivo
[3] = Plasma protein binding in rat assessed as unbound fraction; format: ADME, cell-free
[4] = Bioavailability in Sprague-Dawley rat at 1 mg/kg, po or 1 mg/kg, iv; format: ADME, organism-based; conditions: in vivo
Outline: (§1)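 Rat PK with iv and po administration at 1 mg/kg. Clearance and half-life came from the iv arm, and bioavailability from the iv/po comparison.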

[5] = Clearance in mouse at 0.5 mg/kg, iv; format: ADME, organism-based; conditions: in vivo
Outline: (§2)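 Multi-species PK study in male animals, n = 3 per group (dog IV arm n = 2). Iv and oral dosing with plasma concentration–time profiles yielding Cmax, tmax, AUC0–t, CL, Vss, t1/2 and F.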

[6] = Volume of distribution at steady state in mouse at 0.5 mg/kg, iv; format: ADME, organism-based; conditions: in vivo, read-out: Vdss
Outline: (§3)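 Single iv or oral doses in male animals, 3 per group except dog iv (2 animals). Plasma concentration–time profiles gave Cmax, tmax, AUC0–t, clearance, steady-state volume of distribution, half-life and bioavailability.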

[7] = Half life in mouse at 0.5 mg/kg, iv; format: ADME, organism-based; conditions: in vivo; outline: as §2
[8] = AUC (0 to t) in mouse at 1 mg/kg, po; format: ADME, organism-based; design: dose 1 mg/kg; conditions: in vivo; outline: as §2
[9] = Half life in mouse at 1 mg/kg, po; format: ADME, organism-based; conditions: in vivo; outline: as §2
[10] = Oral bioavailability in mouse at 1 mg/kg; format: ADME, organism-based; conditions: in vivo; outline: as §3
[11] = Volume of distribution at steady state in Sprague-Dawley rat at 1 mg/kg, iv; format: ADME, organism-based; conditions: in vivo, read-out: Vdss; outline: as §3
[12] = Half life in Sprague-Dawley rat at 1 mg/kg, iv; format: ADME, organism-based; conditions: in vivo; outline: as §1
[13] = AUC (0 to t) in Sprague-Dawley rat at 2 mg/kg, po; format: ADME, organism-based; design: dose 2 mg/kg; conditions: in vivo; outline: as §2
[14] = Cmax in Sprague-Dawley rat at 3 mg/kg, po; format: ADME, organism-based; design: route oral, dose 3 mg/kg; conditions: in vivo
[15] = Tmax in Sprague-Dawley rat at 3 mg/kg, po; format: ADME, organism-based; conditions: in vivo; outline: as §3
[16] = Half life in Sprague-Dawley rat at 3 mg/kg, po; format: ADME, organism-based; conditions: in vivo
[17] = Oral bioavailability in Sprague-Dawley rat at 3 mg/kg; format: ADME, organism-based; conditions: in vivo; outline: as §3
[18] = Cmax in Sprague-Dawley rat at 8 mg/kg, po; format: ADME, organism-based; design: route oral, dose 8 mg/kg; conditions: in vivo; outline: as §2
[19] = AUC (0 to t) in Sprague-Dawley rat at 8 mg/kg, po; format: ADME, organism-based; design: dose 8 mg/kg; conditions: in vivo; outline: as §2
[20] = Half life in Sprague-Dawley rat at 8 mg/kg, po; format: ADME, organism-based; conditions: in vivo; outline: as §2
[21] = Clearance in Beagle dog at 1 mg/kg, iv; format: ADME, organism-based, Canis lupus familiaris; conditions: in vivo; outline: as §2
[22] = Volume of distribution at steady state in Beagle dog at 1 mg/kg, iv; format: ADME, organism-based, Canis lupus familiaris; conditions: in vivo; outline: as §3
[23] = Half life in Beagle dog at 1 mg/kg, iv; format: ADME, organism-based, Canis lupus familiaris; conditions: in vivo; outline: as §2
[24] = Cmax in Beagle dog at 1 mg/kg, po; format: ADME, organism-based, Canis lupus familiaris; design: route oral, dose 1 mg/kg; conditions: in vivo; outline: as §2
[25] = Tmax in Beagle dog at 1 mg/kg, po; format: ADME, organism-based, Canis lupus familiaris; conditions: in vivo; outline: as §3
[26] = Half life in Beagle dog at 1 mg/kg, po; format: ADME, organism-based, Canis lupus familiaris; conditions: in vivo; outline: as §2
[27] = AUC (0 to t) in cynomolgus monkey at 1 mg/kg, iv; format: ADME, organism-based, Macaca fascicularis; design: dose 1 mg/kg; conditions: in vivo; outline: as §2
[28] = Clearance in cynomolgus monkey at 1 mg/kg, iv; format: ADME, organism-based, Macaca fascicularis; conditions: in vivo; outline: as §2
[29] = Cmax in cynomolgus monkey at 1 mg/kg, po; format: ADME, organism-based, Macaca fascicularis; design: route oral, dose 1 mg/kg; conditions: in vivo; outline: as §2
[30] = Half life in cynomolgus monkey at 1 mg/kg, po; format: ADME, organism-based, Macaca fascicularis; conditions: in vivo; outline: as §2
[31] = Oral bioavailability in cynomolgus monkey at 1 mg/kg; format: ADME, organism-based, Macaca fascicularis; conditions: in vivo; outline: as §3
[32] = test system: Rattus norvegicus; test: Anti-hypertrophic cardiomyopathy in Sprague-Dawley rat assessed as reduction in fractional shortening at 4 mg/kg, po measured upto 24 hrs by echocardiography relative to control; format: functional; design: scale not given: the % may be the effect or the level left; conditions: time hrs <=24
Outline: (§4)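 Normal Sprague–Dawley rats were given single oral doses of 0.5–4 mg/kg. Left ventricular dimensions and fractional shortening were measured by echocardiography at selected time points over 24 h, relative to vehicle treatment.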

[33] = test system: Rattus norvegicus; test: Anti-hypertrophic cardiomyopathy in po dosed Sprague-Dawley rat assessed as reduction in fractional shortening measured upto 24 hrs by echocardiography; format: functional, organism-based; outline: as §4
[34] = Plasma protein binding in Beagle dog assessed as unbound fraction; format: ADME, Canis lupus familiaris
[35] = molecular target: T1, Cytochrome P450 2C8 (Homo sapiens, UniProt P10632); test: Inhibition of CYP2C8 in human liver microsomes assessed as paclitaxel 6a-hydroxylation reaction incubated for 30 mins in presence of NADP by LC-MS/MS analysis; format: ADME
T1 sequence (P10632 whole entry): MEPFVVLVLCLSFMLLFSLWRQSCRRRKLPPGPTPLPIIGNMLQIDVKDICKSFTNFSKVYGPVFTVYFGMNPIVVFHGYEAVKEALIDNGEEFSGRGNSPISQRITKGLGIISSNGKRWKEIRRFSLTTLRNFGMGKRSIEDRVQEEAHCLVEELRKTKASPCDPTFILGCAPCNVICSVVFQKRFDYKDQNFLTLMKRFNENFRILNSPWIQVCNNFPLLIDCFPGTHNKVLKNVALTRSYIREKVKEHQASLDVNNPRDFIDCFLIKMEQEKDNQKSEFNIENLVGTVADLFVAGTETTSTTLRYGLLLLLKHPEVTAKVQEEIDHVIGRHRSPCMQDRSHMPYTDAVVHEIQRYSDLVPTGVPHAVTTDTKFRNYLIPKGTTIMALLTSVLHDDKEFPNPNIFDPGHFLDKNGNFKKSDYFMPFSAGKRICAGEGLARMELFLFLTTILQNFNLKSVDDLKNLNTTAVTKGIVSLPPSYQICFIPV

[36] = molecular target: Cytochrome P450 2C9 (Homo sapiens, UniProt P11712); test: Inhibition of CYP2C9 in human liver microsomes assessed as diclofenac 4'-hydroxylation reaction incubated for 30 mins in presence of NADP by LC-MS/MS analysis; format: ADME
[37] = molecular target: Cytochrome P450 2C19 (Homo sapiens, UniProt P33261); test: Inhibition of CYP2C19 in human liver microsomes assessed as mephenytoin 4-hydroxylation reaction incubated for 30 mins in presence of NADP by LC-MS/MS analysis; format: ADME
[38] = molecular target: Cytochrome P450 2D6 (Homo sapiens, UniProt P10635); test: Inhibition of CYP2D6 in human liver microsomes assessed as bufuralol 1'-hydroxylation reaction incubated for 30 mins in presence of NADP by LC-MS/MS analysis; format: ADME
[39] = molecular target: T2, Cytochrome P450 3A4 (Homo sapiens, UniProt P08684); test: Inhibition of CYP3A4 in human liver microsomes assessed as midazolam 1'-hyrozylation reaction incubated for 30 mins in presence of NADP by LC-MS/MS analysis; format: ADME
Target sequence in this assay (P08684 whole entry): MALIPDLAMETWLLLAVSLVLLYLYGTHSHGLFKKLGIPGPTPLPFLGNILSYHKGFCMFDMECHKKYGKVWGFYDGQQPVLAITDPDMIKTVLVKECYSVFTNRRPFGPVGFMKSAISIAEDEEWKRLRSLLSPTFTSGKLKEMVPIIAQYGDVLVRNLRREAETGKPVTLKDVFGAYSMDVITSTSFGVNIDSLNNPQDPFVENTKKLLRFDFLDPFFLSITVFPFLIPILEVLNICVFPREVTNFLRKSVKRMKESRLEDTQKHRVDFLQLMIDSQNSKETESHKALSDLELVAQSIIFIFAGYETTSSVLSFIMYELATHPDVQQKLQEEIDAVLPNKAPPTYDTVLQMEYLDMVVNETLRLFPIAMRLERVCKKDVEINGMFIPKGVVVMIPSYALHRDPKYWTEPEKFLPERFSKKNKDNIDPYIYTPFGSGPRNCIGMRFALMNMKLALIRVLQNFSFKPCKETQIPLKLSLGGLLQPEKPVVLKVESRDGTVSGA

[40] = molecular target: T2, Cytochrome P450 3A4; test: Inhibition of CYP3A4 in human liver microsomes assessed as testosterone 6-beta-hydroxylation reaction incubated for 30 mins in presence of NADP by LC-MS/MS analysis; format: ADME
Target sequence in this assay (P08684 whole entry): as above

[41] = Half life in human; format: ADME
[42] = molecular target: T2, Cytochrome P450 3A4; test: Inhibition of CYP3A4 in human liver microsomes incubated for 30 mins in presence of NADP by LC-MS/MS analysis
Target sequence in this assay (P08684 whole entry, looked up): as the sequence (P08684 whole entry) above

Chain of Cytochrome P450 2C9 (P11712 whole entry): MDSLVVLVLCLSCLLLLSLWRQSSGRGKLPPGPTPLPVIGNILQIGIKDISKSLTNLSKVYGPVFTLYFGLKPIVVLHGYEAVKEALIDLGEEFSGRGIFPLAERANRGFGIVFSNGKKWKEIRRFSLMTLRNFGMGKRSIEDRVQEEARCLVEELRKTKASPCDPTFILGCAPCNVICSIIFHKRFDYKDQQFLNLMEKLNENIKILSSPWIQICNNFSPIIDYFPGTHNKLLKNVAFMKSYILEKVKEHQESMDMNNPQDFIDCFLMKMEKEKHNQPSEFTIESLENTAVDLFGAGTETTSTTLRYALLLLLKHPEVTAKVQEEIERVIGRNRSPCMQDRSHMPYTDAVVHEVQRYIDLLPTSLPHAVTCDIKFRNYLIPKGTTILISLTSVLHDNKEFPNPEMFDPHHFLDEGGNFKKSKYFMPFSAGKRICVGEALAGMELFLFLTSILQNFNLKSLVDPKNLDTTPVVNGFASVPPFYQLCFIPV
Chain of Cytochrome P450 2D6 (P10635 whole entry): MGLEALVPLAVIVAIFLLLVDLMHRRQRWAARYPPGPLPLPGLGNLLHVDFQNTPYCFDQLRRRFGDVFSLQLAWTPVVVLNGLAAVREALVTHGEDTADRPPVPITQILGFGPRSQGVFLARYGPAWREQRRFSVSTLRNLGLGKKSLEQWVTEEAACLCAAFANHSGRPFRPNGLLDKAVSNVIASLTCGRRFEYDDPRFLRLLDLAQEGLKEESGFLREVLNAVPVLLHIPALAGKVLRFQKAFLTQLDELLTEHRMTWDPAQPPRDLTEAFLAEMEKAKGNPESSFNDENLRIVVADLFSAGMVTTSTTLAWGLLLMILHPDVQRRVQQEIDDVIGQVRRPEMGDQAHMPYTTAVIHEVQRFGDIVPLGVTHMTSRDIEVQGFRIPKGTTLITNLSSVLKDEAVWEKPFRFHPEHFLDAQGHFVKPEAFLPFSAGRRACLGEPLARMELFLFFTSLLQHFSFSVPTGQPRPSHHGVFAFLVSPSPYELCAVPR
Chain of Cytochrome P450 2C19 (P33261 whole entry): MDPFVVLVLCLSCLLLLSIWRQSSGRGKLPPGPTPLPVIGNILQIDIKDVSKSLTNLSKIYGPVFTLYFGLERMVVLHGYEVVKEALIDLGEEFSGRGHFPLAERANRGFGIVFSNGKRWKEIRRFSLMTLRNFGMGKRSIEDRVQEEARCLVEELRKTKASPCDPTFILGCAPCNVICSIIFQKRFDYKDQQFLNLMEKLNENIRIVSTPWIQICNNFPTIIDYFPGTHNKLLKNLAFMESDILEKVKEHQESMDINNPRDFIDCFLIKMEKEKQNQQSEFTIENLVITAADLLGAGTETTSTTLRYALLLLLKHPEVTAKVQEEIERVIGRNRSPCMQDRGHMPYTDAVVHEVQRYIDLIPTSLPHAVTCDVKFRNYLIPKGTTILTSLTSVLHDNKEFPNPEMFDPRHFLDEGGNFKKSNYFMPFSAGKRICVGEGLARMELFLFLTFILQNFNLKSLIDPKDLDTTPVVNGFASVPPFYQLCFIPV

CCc1nc(-c2ccc3c(c2)CC[C@H]3NC(=O)c2cnn(C)c2)no1 [AFICAMTEN]
IC50 [1]: 1.4 µM
clearance [2]: 2 mL/min/kg
fraction unbound [3]: 0.018
bioavailability [4]: 55%
clearance [5]: 8.8 mL/min/kg
Vd [6]: 3.14 L/kg
half-life [7]: 4.5 h
AUC(0-t) [8]: 1830 ng·h/mL
half-life [9]: 3.4 h
bioavailability [10]: 98%
Vd [11]: 0.53 L/kg
half-life [12]: 3 h
AUC(0-t) [13]: 9450 ng·h/mL
Cmax [14]: 3170 ng/mL
Tmax [15]: 0.42 h
half-life [16]: 3.5 h
bioavailability [17]: 58%
Cmax [18]: 8440 ng/mL
AUC(0-t) [19]: 53700 ng·h/mL
half-life [20]: 3.3 h
clearance [21]: 3.3 mL/min/kg
Vd [22]: 10.5 L/kg
half-life [23]: 33.8 h
Cmax [24]: 245 ng/mL
Tmax [25]: 0.33 h
half-life [26]: 28.7 h
AUC(0-t) [27]: 1340 ng·h/mL
clearance [28]: 11.2 mL/min/kg
Cmax [29]: 65 ng/mL
half-life [30]: 12.1 h
bioavailability [31]: 41%
Activity [32]: 70%
IC10 ([33]; Rattus norvegicus, Sprague-Dawley, 24 h): 0.8 µM
IC50 ([33]; time hrs <=24): 7.9 µM
fraction unbound [34]: 0.251
IC50 [35]: > 100 µM
IC50 [36]: > 100 µM
IC50 [37]: > 100 µM
IC50 [38]: > 100 µM
IC50 [39]: > 100 µM
IC50 [40]: > 100 µM
half-life [41]: 67.2 h
IC50 [42]: > 100 µM
